# Results of several laboratories.
# Lines come from different studies, so protocols differ.
# Target: Death-associated protein kinase 2 (DAPK2, Homo sapiens, UniProt Q9UIK4)
Compound,read-out,action,technique,concentration,measurement,value
CS(=O)(=O)NCC[C@H](NC(=O)c1cncc2c1cnn2-c1ccc(F)cc1)c1ccnc(S(C)(=O)=O)c1,cell-free assay,,competition with immobilised ligand,1 µM,remaining binding,100%
O=C1NC(=O)c2cc(Nc3ccc(F)cc3)c(Nc3ccc(F)cc3)cc21,cell-free assay,,,0.5 µM,remaining signal,96.7%
COc1cc(-c2cn(C3CCc4c(F)cccc4N(CC(F)(F)F)C3=O)nn2)ccc1-n1cnc(C)c1 (stereo not shown),cell-free assay,,competition with immobilised ligand,1 µM,remaining binding,100%
CC(C)(C)c1nc(-c2cccc(NS(=O)(=O)c3c(F)cccc3F)c2F)c(-c2ccnc(N)n2)s1,enzyme activity,inhibitor,radiometric,1 µM,remaining activity,92%
CCCS(=O)(=O)Nc1ccc(F)c(C(=O)c2c[nH]c3ncc(-c4ccc(Cl)cc4)cc23)c1F,enzyme activity,inhibitor,,1 µM,inhibition,< 10%
Cc1ccc(Nc2nccc(N(C)c3ccc4c(C)n(C)nc4c3)n2)cc1S(N)(=O)=O,enzyme activity,inhibitor,,0.3 µM,inhibition,1%
Cc1sc(C(=O)NC2COC2)cc1-n1cc(NC(=O)Nc2c(F)cccc2Cl)cn1,enzyme activity,inhibitor,,10 µM,remaining activity,99.5%
CNC(=O)c1cc(Oc2ccc(NC(=O)Nc3ccc(Cl)c(C(F)(F)F)c3)cc2)ccn1,enzyme activity,inhibitor,,0.3 µM,inhibition,5%
COc1cc(Cl)c(C(=O)N[C@@H](CN[C@H]2CC[C@@H](N)CC2)Cc2ccc(C#N)cc2)cc1-c1ccc(CN[C@H](C)c2ccc(C)cc2)o1,enzyme activity,inhibitor,,1 µM,remaining activity,123%
CCCOc1ccc(OC)c(F)c1C(=O)c1ccc(C(=O)N[C@@H]2CNC[C@H]2NC(=O)c2ccc3[nH]ncc3c2)cc1,enzyme activity,inhibitor,,10 µM,remaining activity,84%
COc1ccc2c(c1)O[C@@H](c1ccc(OC)c(OC)c1)C[C@H]2NC(=O)C1(c2ccc3c(c2)OC(F)(F)O3)CC1,cell-free assay,,competition with immobilised ligand,1 µM,remaining binding,98%
Cc1cnc(NC2CCOCC2)nc1-n1cnc(C(=O)NC(CN)c2cc(F)cc(Cl)c2)c1 (stereo not shown),enzyme activity,inhibitor,radiometric,1 µM,remaining activity,108%
C[C@@H]1CN(c2cc(-c3nn(C)c4ccc(OC5(C)CC5)cc34)ncn2)C[C@H](C)O1,cell-free assay,,competition with immobilised ligand,1 µM,remaining binding,89%
CCN(CC)c1ccc(C2=NNC(=O)CC2C)cc1[N+](=O)[O-] (stereo not shown),enzyme activity,inhibitor,,10 µM,remaining activity,99%
Cc1nc(C2CCN(C(=O)c3ccc(OC(F)(F)F)cc3N)CC2)c2ncc(N3CCN(C)CC3)cc2n1,cell-free assay,,competition with immobilised ligand,1 µM,remaining binding,100%
CN1CC(Oc2cnc(C#N)cc2-c2ccn3nc(NC(=O)C4CC4)cc3c2)C1,enzyme activity,inhibitor,,1 µM,inhibition,0%
